Reference: ChEMBL document CHEMBL4321878, “Stereoselective Activity of 1-Propargyl-4-styrylpiperidine-like Analogues That Can Discriminate between Monoamine Oxidase Isoforms A and B” (J Med Chem, 2020)
Calls of active or inactive are those of the source. The calls are words filed in the database; no cut-off is given here.

Columns and labels:
[1] = Chemical stability of the compound in D2O measured incubated for >1 year at room temperature under dark condition by NMR analysis; assay type: physicochemical
[2] = system: SH-SY5Y; assay: Cytotoxicity against human SH-SY5Y cells assessed as reduction in cell viability at 5 to 10 uM measured after 24 hrs by MTS assay; assay type: cell-based
Outline: (§1)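 SH-SY5Y human neuroblastoma cells grown in Advanced DMEM with 10% FBS at 37 °C, 5% CO2, and switched to serum-depleted medium before treatment. Compounds (20 mM DMSO stocks) were applied at 5, 10 or 50 μM for 24 h. Viability read by MTS assay.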

[3] = Cytotoxicity against human SH-SY5Y cells assessed as cell viability at 50 uM measured after 24 hrs by MTS assay relative to control; assay type: cell-based; details: read-out: Activity; outline: as §1
[4] = system: Mus musculus; assay: Ex vivo inhibition of MAOA/MAOB in Swiss mouse brain homogenates assessed as residual activity at 60 mg/kg, ip measured after 30 mins using p-tyramine as substrate by amplex red reagent-based horseradish peroxidase-coupled fluorescence assay relative to control; assay type: functional
Outline: (§2)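 Male Swiss mice (n = 3 per group) received 60 mg/kg ip in 0.9% saline, or saline alone, 30 min before brain homogenate preparation. […] Residual activity reported as mean ± SD, n = 1 in triplicate.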

[5] = biological target: T1, Amine oxidase [flavin-containing] B (Mus musculus, UniProt Q8BW75); assay: Inhibition of MAOB in Swiss mouse brain homogenates assessed as residual activity at 50 uM using benzylamine as substrate preincubated for 10 mins followed by substrate addition by amplex red reagent-based horseradish peroxidase-coupled fluorescence assay relative to control; assay type: tissue-based; details: read-out: Activity
T1 sequence (Q8BW75 whole entry): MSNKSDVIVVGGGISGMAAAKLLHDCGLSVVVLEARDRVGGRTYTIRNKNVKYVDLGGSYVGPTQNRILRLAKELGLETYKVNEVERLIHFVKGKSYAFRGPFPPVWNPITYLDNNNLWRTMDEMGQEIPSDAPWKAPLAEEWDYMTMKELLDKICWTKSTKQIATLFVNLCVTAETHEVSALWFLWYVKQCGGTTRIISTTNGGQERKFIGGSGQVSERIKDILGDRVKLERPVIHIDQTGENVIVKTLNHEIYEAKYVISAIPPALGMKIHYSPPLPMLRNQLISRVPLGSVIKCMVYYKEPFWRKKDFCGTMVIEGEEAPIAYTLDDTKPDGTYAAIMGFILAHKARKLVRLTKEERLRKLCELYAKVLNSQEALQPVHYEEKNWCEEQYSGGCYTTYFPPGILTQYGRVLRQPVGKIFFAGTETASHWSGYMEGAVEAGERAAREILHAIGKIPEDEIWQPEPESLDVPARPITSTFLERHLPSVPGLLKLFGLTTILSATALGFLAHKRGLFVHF

[6] = system: Mus musculus; assay: Ex vivo inhibition of MAOB in Swiss mouse brain homogenates assessed as residual activity at 60 mg/kg, ip measured after 30 mins using benzylamine as substrate by amplex red reagent-based horseradish peroxidase-coupled fluorescence assay relative to control; assay type: functional; outline: as §2
[7] = system: Mus musculus; assay: Ex vivo inhibition of MAOB in ip dosed Swiss mouse brain homogenates measured after 30 mins using benzylamine as substrate by amplex red reagent-based horseradish peroxidase-coupled fluorescence assay; assay type: functional; details: 0.5 h
[8] = system: Mus musculus; assay: (§3) Ex vivo inhibition of MAOB in Swiss mouse brain homogenates assessed as residual activity at 0.3 mg/kg, ip measured after 30 mins using benzylamine as substrate by amplex red reagent-based horseradish peroxidase-coupled fluorescence assay relative to control; assay type: functional
[9] = system: Mus musculus; assay: as §3, with “ip administered once daily for 10 days” for “ip”, “measured” for “measured after”, “mins post-last dose” for “mins”; assay type: functional
[10] = system: Mus musculus; assay: Ex vivo inhibition of MAOB in Swiss mouse brain homogenates assessed as residual activity at 30 mg/kg, po administered via gavage measured after 90 mins using benzylamine as substrate by amplex red reagent-based horseradish peroxidase-coupled fluorescence assay relative to control; assay type: functional
[11] = system: Mus musculus; assay: Effect on spontaneous locomotor activity in Swiss mouse assessed as change in number of light beam crossings at 0.3 mg/kg, ip administered […] and monitored for 5 mins; assay type: ADME, organism-based; details: in vivo
[12] = system: Mus musculus; assay: Effect on spontaneous locomotor activity in Swiss mouse assessed as change in number of light beam crossings at >10 mg/kg, ip measured after 30 mins and monitored for 5 mins; assay type: ADME, organism-based; details: in vivo
Outline: (§4)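 Male Swiss mice given single ip doses of ≥10 mg/kg in 0.9% saline, tested 30 min later in the hole-board test combined with spontaneous locomotor activity recording.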

[13] = system: Mus musculus; assay: Effect on behavioral changes in Swiss mouse at >10 mg/kg, ip measured after 30 mins and monitored for 5 mins by hole-board test; assay type: ADME, organism-based; details: in vivo; outline: as §4
[14] = system: Mus musculus; assay: Effect on behavioral changes in Swiss mouse at 0.3 mg/kg, ip administered […] and monitored for 5 mins by hole-board test; assay type: ADME, organism-based; details: in vivo
[15] = Toxicity in Swiss mouse assessed as change in body weight at 0.3 mg/kg, ip administered once daily for 10 days measured during compound dosing; assay type: organism-based; details: in vivo, 240 h
[16] = Toxicity in Swiss mouse assessed as change in behavior at 0.3 mg/kg, ip administered once daily for 10 days measured during compound dosing; assay type: organism-based; details: in vivo, 240 h
[17] = system: Mus musculus; assay: Antidepressant-like activity in Swiss mouse assessed as reduction in immobility time at 3 to 10 mg/kg, ip administered as single dose for 30 mins prior to testing measured for last 4 mins of 6 mins test by tail suspension test; assay type: functional, organism-based
[18] = system: Mus musculus; assay: Antianxiety activity in Swiss mouse assessed as number of total arm entries at 10 mg/kg, ip measured after 30 mins and monitored for 5 mins by elevated plus maze test; assay type: functional
Outline: (§5)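 Adult male Swiss mice (25–30 g), given hydrochloride salts in 0.9% saline ip 30 min before the elevated plus maze; control mice received saline, with diazepam 1 mg/kg ip as reference. Scored arm entries, open-arm parameters and time in centre. Mice were used once, randomly assigned, and scored by blinded observers between 10:00 and 14:00 h.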

[19] = system: Mus musculus; assay: Antianxiety activity in Swiss mouse assessed as proportion of time spent in centre at 10 mg/kg, ip measured after 30 mins and monitored for 5 mins by elevated plus maze test relative to control; assay type: functional; outline: as §5
[20] = system: Mus musculus; assay: Effect on spontaneous locomotor activity in Swiss mouse assessed as change in number of light beam crossings at 10 mg/kg, ip measured after 30 mins and monitored for 5 mins; assay type: ADME, organism-based; details: in vivo

| Stability [1] | activity at 50 µM [5] [%] | Compound | Activity [2] | viability at 24 h, 50 µM [3] [%] | Activity [4] [%] | Activity [6] [%] | ED50 [7] [mg/kg] | Activity [8] [%] | Activity [9] [%] | Activity [10] [%] | Activity [11] | Activity [12] | Activity [13] | Activity [14] | Activity [15] | Activity [16] | Activity [17] | Activity [18] | Activity [19] [%] | Activity [20] |
| --- | --- | --- | --- | --- | --- | --- | --- | --- | --- | --- | --- | --- | --- | --- | --- | --- | --- | --- | --- | --- |
| Stable | -7.7 | C#CCN1CCC(CCc2ccc(C(F)(F)F)cc2)CC1.Cl | Non-Toxic | > 80 | 77.2 | 24.3 | 1.38 | 83.4 | 28.3 | 30.5 | Toxic | Toxic | Toxic | Toxic | Non-Toxic | Non-Toxic | – | – | – | – |
| – | – | C#CCN1CCC(/C=C\c2ccc(F)cc2)CC1.Cl | Non-Toxic | > 80 | – | – | – | – | – | – | – | – | – | – | – | – | Active | 9.7 | 13.4 | Toxic |
